Source: PubChem BioAssay
Only some compounds are listed: those with a hit (about 0.72% of all), similar ones and a draw of the others.
hIAP activ – increases human intestinal alkaline phosphatase activity; P09923; purified human IAP, CDP-Star luminescence, 30 min; active compounds read high; 1 = vehicle-only enzyme, 0 = enzyme-free background; activation factor at 10 µM; actives 0.16% (n = 330,000);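 active means activation factor of the enzyme at least 2-fold when tested at 20 µM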
Target sequence (P09923 whole entry, looked up): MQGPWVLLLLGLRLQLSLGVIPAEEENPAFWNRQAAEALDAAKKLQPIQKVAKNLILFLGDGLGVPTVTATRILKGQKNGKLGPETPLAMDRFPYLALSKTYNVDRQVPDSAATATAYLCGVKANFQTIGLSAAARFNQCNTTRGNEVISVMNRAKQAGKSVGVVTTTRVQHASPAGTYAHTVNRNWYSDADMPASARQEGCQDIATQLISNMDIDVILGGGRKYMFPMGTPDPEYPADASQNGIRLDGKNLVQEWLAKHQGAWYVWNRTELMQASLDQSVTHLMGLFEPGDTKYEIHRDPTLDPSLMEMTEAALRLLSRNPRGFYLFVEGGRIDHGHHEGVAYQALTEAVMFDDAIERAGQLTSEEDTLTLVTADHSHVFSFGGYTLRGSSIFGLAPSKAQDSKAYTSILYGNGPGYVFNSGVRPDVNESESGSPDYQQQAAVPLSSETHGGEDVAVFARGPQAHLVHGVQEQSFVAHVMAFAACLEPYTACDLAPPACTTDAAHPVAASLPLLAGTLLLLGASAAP
mIAP activ – increases mouse intestinal alkaline phosphatase activity. muIAP, CDP-Star luminescence, 30 min; active compounds read high; 1 = vehicle-only enzyme signal, 0 = enzyme-free wells. actives 0.24% (n = 330,000). activation factor at 10 µM;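 active means activation factor of at least 2 at 20 µM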
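System: mouse IAP enzyme. Reagent: CDP-Star chemiluminescent phosphatase substrate. Benchmarks: DMSO wells, no-enzyme wells. Times: 30 min enzyme-substrate-compound incubation at room temperature. Detection: luminescence from enzymatic CDP-Star hydrolysis. Doses: test compounds delivered from DMSO solution.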
hIAP inh – blocks human intestinal alkaline phosphatase | P09923 | purified IAP, CDP-Star luminescence, 30 min | inhibition, % at 10 µM | actives 0.12% (n = 330,000);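 active means inhibition reaching a set limit with compound at 10 µM in the primary screen, cut at about 35% in these data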;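 further: plate controls were DMSO wells with enzyme for no effect and no-enzyme buffer wells for full effect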
bIAP activator – increases bovine intestinal alkaline phosphatase activity; purified bovine IAP, CDP-star luminescence, 30 min; active compounds read high; fold of DMSO-control signal, blank-subtracted; activation factor at 20 µM; actives 0.17% (n = 200,000); AID 1016;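 active means activation factor of 2 or more at 20 µM, a signal rise over negative controls twice the positive control's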
bIAP inh – intestinal alkaline phosphatase (bovine) inhibition | inhibition, % at 20 µM | purified bovine IAP, CDP-star luminescence, 30 min | 190,000 tested, under 10 active;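 active means over 50% inhibition of intestinal alkaline phosphatase at 20 µM in the single-dose screen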
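System: purified bovine intestinal alkaline phosphatase (IAP) enzyme; Input: IAP diluted 1/65,000,000 in the well; Measured by: CDP-star luminescence signal; Compound dosing: 20 µM single dose; Incubation: 30 min reaction at room temperature.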
mIAP block – blocks mouse intestinal alkaline phosphatase. purified mouse IAP, CDP-Star luminescence, 30 min. inhibition, % at 10 µM. actives 0.2% (n = 330,000);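 active means inhibition of at least 40% at 10 µM in the primary screen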;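 further: plate controls were DMSO with enzyme for no effect and no enzyme wells for full effect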
Active calls of the source: *; i = inactive; · = no result given.

SMILES	hIAP activ	mIAP activ	hIAP inh	bIAP activator	bIAP inh	mIAP block
CCN1C(=O)/C(=c2\o/c(=C3\C=Cc4ccccc4N3CC)c(=O)n2CC)SC1=S	·	·	·	0.6	38	·
CCCCC(CC)CNC(=O)C(Cc1ccccc1)NS(=O)(=O)c1ccc2c(c1)CCC(=O)N2 (stereo unspecified)	1.2	2.2*	-15	0.8	16	-120
CCN1/C(=C\C=C2\C(=O)N(C)C(=S)N2C)Sc2ccccc21	0.63	0.85	37*	0.6	35	15
CCOc1ccc(N(CC(=O)NC2CCCC2)C(=O)CCC(=O)Nc2nccs2)cc1	1.1	0.91	-7	·	·	9
O=C(Cc1ccc(Br)cc1)Nc1nc2ccccc2[nH]1	1.6	0.97	-56	·	·	3
Cc1ccc(SCc2nc3ccccc3n2CC(=O)Nc2ccccc2)cc1	1	2.4*	-3	1	0	-136
O=C1c2ccccc2S(=O)(=O)c2cc(N3CCc4ccccc4C3)ccc21	0.92	0.57	8	·	·	43*
Cc1nn(Cc2cccc(Oc3ccccc3)c2)c(C)c1NC(=O)NC12CC3CC(CC(C3)C1)C2	0.96	6.8*	4	1	0	i
O=C(CSc1nnc(C2CC2)n1C1CC1)Nc1cccc(Br)c1	0.94	1.1	6	·	·	-7
CCOC(=O)c1ccc(NC(=S)NC2CCCC2)cc1	0.93	2.2*	7	1	1	-121
COC(=O)c1ccc(NC(=S)NC2CCCCC2C)cc1 (stereo unspecified)	1.1	2.6*	-14	1.3	-32	-157
S=C(NCc1ccccc1)NCc1ccc(CNC(=S)NCc2ccccc2)cc1	1.4	3.2*	-44	0.6	38	-222
C/C=C/C(O)c1ccc2ccccc2c1 (stereo unspecified)	0.98	1.1	2	·	·	-9
CCOP(=O)(OCC)C(NC(=O)Nc1ccc(Cl)c(Cl)c1)c1ccccc1 (stereo unspecified)	0.96	5*	4	0.9	6	-402
O=C(CN1CCN(CC(=O)Nc2cccc(F)c2)CC1)NCC1(N2CCOCC2)CCCCC1	0.79	1	22	·	·	-2
COc1ccccc1NC(=O)NS(=O)(=O)c1ccc(C)cc1	0.99	0.95	1	0.9	9	5
CC1OC(Oc2c(-c3cc(O)c(O)c(O)c3)oc3cc(O)cc(O)c3c2=O)C(O)C(O)C1O (stereo unspecified)	1.1	0.86	-11	·	·	14
O=C1C[C@@H](c2ccccc2)Oc2cc(O)cc(O)c21	0.88	0.94	12	·	·	6
NC(=O)c1ccsc1NC(=O)c1ccc([N+](=O)[O-])o1	1	0.76	0	·	·	24
CC[n+]1ccccc1/C=C1\Sc2ccc(C)cc2N1C	1.1	0.91	-9	·	·	9
CCCCCCC(C)NC(=S)Nc1cc(S(=O)(=O)N(C)C)ccc1C (stereo unspecified)	1.1	4.8*	-14	1.2	-21	-381
COc1ccccc1NS(=O)(=O)c1cc(NC(=O)Nc2ccc(Cl)cc2Cl)ccc1N1CCCCC1	1.1	3.4*	-11	0.9	5	-244
COc1cccc(-c2cc(C(=O)N3CCc4ccccc4C3)[nH]n2)c1	0.99	1.1	1	·	·	-14
CC1CCN(c2ccc3nnc(CCC(=O)NC(C)C)n3n2)CC1	1.1	1.1	-8	·	·	-13
CCN(CC(=O)NCc1ccc(F)cc1)Cc1nc2ccccc2c(=O)[nH]1	1	1.2	-5	2*	-100	-15
O=C1NC(=S)S/C1=C/c1ccc(N2CCOCC2)o1	0.85	0.47	15	1	-2	53*
C#CCOCCOCCOCCNc1nc(N2CCOCC2)nc(N2CCN(C(=O)CCCCCCCCCCNC(=O)[C@@H]([C@H](C)CC)n3cc(CCCCCN)nn3)CC2)n1	1.1	1.7	-8	·	·	-69
O=C(Nc1ccc(Cl)cc1)Nc1ccc(-c2cnco2)cc1	0.94	2*	6	·	·	-105
CN(C)CCCNS(=O)(=O)c1ccc(N2CCC(c3ccc(Cl)cc3)=N2)cc1	1.2	1.9	-18	2.2*	-125	-89
